From ChEMBL document CHEMBL1138040, “Activation of murine RNase L by isopolar 2'-phosphonate analogues of 2',5' oligoadenylates” (J Med Chem, 2006)

Columns and labels:
[1] = molecular target: T1, 2-5A-dependent ribonuclease (Mus musculus) (UniProt Q05921); experiment: Displacement of pA4[32P]pCp from mouse spleen RNase L at 1 uM; type: tissue-based
T1 sequence (whole entry): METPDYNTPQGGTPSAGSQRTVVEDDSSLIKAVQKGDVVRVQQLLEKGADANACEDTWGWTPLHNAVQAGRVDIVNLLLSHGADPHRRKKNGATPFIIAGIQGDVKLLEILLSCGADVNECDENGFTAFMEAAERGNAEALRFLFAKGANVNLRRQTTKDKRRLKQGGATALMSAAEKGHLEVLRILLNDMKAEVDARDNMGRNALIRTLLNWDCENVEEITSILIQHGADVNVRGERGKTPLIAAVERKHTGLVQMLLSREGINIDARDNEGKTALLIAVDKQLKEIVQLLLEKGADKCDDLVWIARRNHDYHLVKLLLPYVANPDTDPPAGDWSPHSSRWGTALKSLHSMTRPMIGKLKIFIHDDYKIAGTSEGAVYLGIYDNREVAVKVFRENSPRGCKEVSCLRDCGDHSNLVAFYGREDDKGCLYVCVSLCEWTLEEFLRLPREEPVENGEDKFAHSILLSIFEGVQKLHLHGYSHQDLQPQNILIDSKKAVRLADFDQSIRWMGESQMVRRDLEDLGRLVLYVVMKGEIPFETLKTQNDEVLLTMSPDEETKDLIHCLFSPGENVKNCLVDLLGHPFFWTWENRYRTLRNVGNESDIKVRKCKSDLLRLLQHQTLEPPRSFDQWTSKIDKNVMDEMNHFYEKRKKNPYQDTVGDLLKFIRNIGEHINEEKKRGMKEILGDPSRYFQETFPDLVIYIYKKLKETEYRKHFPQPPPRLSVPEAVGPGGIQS
In short: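 Competitive radiobinding using 20 µL male BALB/c mouse spleen 126 000g supernatant; oligoadenylate at 1 µM final with about 0.4 nM pA4-[32P]pCp in 25 µL. Held 60 min at 4 °C, filtered through nitrocellulose, washed with Tris pH 7.6/KCl/MgCl2/glycerol, bound radioactivity counted by scintillation. Triplicates; percent binding relative to natural pA4.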

Mus musculus = organism: Mus musculus; experiment: Stability in mouse spleen assessed as ability to resist degradation by nuclease; type: ADME
In short: (§1)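 Oligoadenylate (2.5 nmol) mixed with 9 µL soluble mouse spleen 126 000g supernatant, kept at 4 °C. Sampled periodically: diluted with aqueous 0.1% TFA, spun 14 000g 10 min, run on C18 RP-HPLC (acetonitrile gradient in 0.1% TFA, 260 nm). Intact and degradation peaks integrated to follow degradation over time.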

[2] = molecular target: T2, 2-5A-dependent ribonuclease (Mus musculus, UniProt Q05921); experiment: Binding to mouse RNase L assessed as displacement of pA4-[32P]pCp
T2 sequence (Q05921 whole entry): T1 sequence (whole entry)

[3] = Half life in mouse spleen at 4 degreeC; type: ADME; in short: as §1

Row | Compound | Activity [1] [%] | further results
1 | Nc1ncnc2c1ncn2[C@@H]1O[C@H](COP(=O)(O)O[C@H]2[C@H](O)[C@@H](COP(=O)(O)O[C@H]3[C@H](O)[C@@H](COP(=O)(O)O)O[C@H]3n3cnc4c(N)ncnc43)O[C@H]2n2cnc3c(N)ncnc32)[C@@H](O)[C@H]1OP(=O)(O)O | 0 | –
2 | Nc1ncnc2c1ncn2[C@@H]1O[C@H](COP(=O)(O)O[C@H]2[C@H](O)[C@@H](COP(=O)(O)O[C@H]3[C@H](O)[C@@H](COP(=O)(O)O[C@H]4[C@H](O)[C@@H](COP(=O)(O)O)O[C@H]4n4cnc5c(N)ncnc54)O[C@H]3n3cnc4c(N)ncnc43)O[C@H]2n2cnc3c(N)ncnc32)[C@@H](O)[C@H]1OP(=O)(O)O | 0 | –
3 | Nc1ncnc2c1ncn2[C@@H]1O[C@H](COP(=O)(O)O[C@H]2[C@H](O)[C@@H](COP(=O)(O)O[C@@H]3[C@H](O)[C@@H](COP(=O)(O)O)O[C@H]3n3cnc4c(N)ncnc43)O[C@H]2n2cnc3c(N)ncnc32)[C@@H](O)[C@H]1OP(=O)(O)O | 33 | –
4 | Nc1ncnc2c1ncn2[C@@H]1O[C@H](COP(=O)(O)O[C@@H]2[C@H](O)[C@@H](COP(=O)(O)O[C@@H]3[C@H](O)[C@@H](COP(=O)(O)O)O[C@H]3n3cnc4c(N)ncnc43)O[C@H]2n2cnc3c(N)ncnc32)[C@@H](O)[C@H]1OP(=O)(O)O | 39 | –
5 | Nc1ncnc2c1ncn2[C@@H]1O[C@H](COP(=O)(O)O)[C@H](O)[C@H]1OP(=O)(O)OC[C@H]1O[C@@H](n2cnc3c(N)ncnc32)[C@H](OP(=O)(O)OC[C@H]2O[C@@H](n3cnc4c(N)ncnc43)[C@H](OP(=O)(O)O)[C@@H]2O)[C@H]1O | 45 | –
6 | Nc1ncnc2c1ncn2[C@@H]1O[C@H](COP(=O)(O)O)[C@H](O)[C@H]1OP(=O)(O)OC[C@H]1O[C@@H](n2cnc3c(N)ncnc32)[C@H](OP(=O)(O)OC[C@H]2O[C@@H](n3cnc4c(N)ncnc43)[C@H](OP(=O)(O)O)[C@@H]2O)[C@@H]1O | 64 | –
7 | Nc1ncnc2c1ncn2[C@@H]1O[C@H](COP(=O)(O)O[C@@H]2[C@H](O)[C@@H](COP(=O)(O)O)O[C@H]2n2cnc3c(N)ncnc32)[C@H](O)[C@H]1OP(=O)(O)OC[C@H]1O[C@@H](n2cnc3c(N)ncnc32)[C@H](OP(=O)(O)O)[C@@H]1O | 41 | –
8 | Nc1ncnc2c1ncn2[C@@H]1O[C@H](COP(=O)(O)O[C@@H]2[C@H](O)[C@@H](COP(=O)(O)O[C@H]3[C@H](O)[C@@H](COP(=O)(O)O)O[C@H]3n3cnc4c(N)ncnc43)O[C@H]2n2cnc3c(N)ncnc32)[C@@H](O)[C@H]1OP(=O)(O)O | 49 | –

Now from value to compound, other results behind:

Row | Activity [1] [%] | Compound | further results
9 | 93 | Nc1ncnc2c1ncn2[C@@H]1O[C@H](COP(=O)(O)O)[C@H](O)[C@H]1OP(=O)(O)OC[C@H]1O[C@@H](n2cnc3c(N)ncnc32)[C@H](OP(=O)(O)OC[C@H]2O[C@@H](n3cnc4c(N)ncnc43)[C@H](OP(=O)(O)OC[C@H]3O[C@@H](n4cnc5c(N)ncnc54)[C@H](OP(=O)(O)O)[C@@H]3O)[C@H]2O)[C@@H]1O | Stability (Mus musculus): Stable; EC50 [2]: 0.323 µM
10 | 43 | Nc1ncnc2c1ncn2[C@@H]1O[C@H](COP(=O)(O)O)[C@H](O)[C@H]1OP(=O)(O)OC[C@H]1O[C@@H](n2cnc3c(N)ncnc32)[C@H](OP(=O)(O)OC[C@H]2O[C@@H](n3cnc4c(N)ncnc43)[C@H](OP(=O)(O)OC[C@H]3O[C@@H](n4cnc5c(N)ncnc54)[C@H](OP(=O)(O)O)[C@@H]3O)[C@H]2O)[C@H]1O | –
11 | 67 | Nc1ncnc2c1ncn2[C@@H]1O[C@H](COP(=O)(O)O[C@@H]2[C@H](O)[C@@H](COP(=O)(O)O)O[C@H]2n2cnc3c(N)ncnc32)[C@H](O)[C@H]1OP(=O)(O)OC[C@H]1O[C@@H](n2cnc3c(N)ncnc32)[C@H](OP(=O)(O)OC[C@H]2O[C@@H](n3cnc4c(N)ncnc43)[C@H](OP(=O)(O)O)[C@@H]2O)[C@@H]1O | –
12 | 100 | Nc1ncnc2c1ncn2[C@@H]1O[C@H](COP(=O)(O)O[C@@H]2[C@H](O)[C@@H](COP(=O)(O)O[C@@H]3[C@H](O)[C@@H](COP(=O)(O)O[C@@H]4[C@H](O)[C@@H](COP(=O)(O)O)O[C@H]4n4cnc5c(N)ncnc54)O[C@H]3n3cnc4c(N)ncnc43)O[C@H]2n2cnc3c(N)ncnc32)[C@@H](O)[C@H]1OP(=O)(O)O | half-life [3]: 10 h; EC50 [2]: 0.0009 µM
13 | 51 | Nc1ncnc2c1ncn2[C@@H]1O[C@H](COP(=O)(O)O[C@H]2[C@H](O)[C@@H](COP(=O)(O)O[C@@H]3[C@H](O)[C@@H](COP(=O)(O)O[C@H]4[C@H](O)[C@@H](COP(=O)(O)O)O[C@H]4n4cnc5c(N)ncnc54)O[C@H]3n3cnc4c(N)ncnc43)O[C@H]2n2cnc3c(N)ncnc32)[C@@H](O)[C@H]1OP(=O)(O)O | –
14 | 33 | Nc1ncnc2c1ncn2[C@@H]1O[C@H](COP(=O)(O)O[C@H]2[C@H](O)[C@@H](COP(=O)(O)O[C@H]3[C@H](O)[C@@H](COP(=O)(O)O[C@@H]4[C@H](O)[C@@H](COP(=O)(O)O)O[C@H]4n4cnc5c(N)ncnc54)O[C@H]3n3cnc4c(N)ncnc43)O[C@H]2n2cnc3c(N)ncnc32)[C@@H](O)[C@H]1OP(=O)(O)O | –
15 | 86 | Nc1ncnc2c1ncn2[C@@H]1O[C@H](COP(=O)(O)O)[C@H](O)[C@H]1OP(=O)(O)OC[C@H]1O[C@@H](n2cnc3c(N)ncnc32)[C@H](OP(=O)(O)OC[C@H]2O[C@@H](n3cnc4c(N)ncnc43)[C@H](OP(=O)(O)OC[C@H]3O[C@@H](n4cnc5c(N)ncnc54)[C@H](OP(=O)(O)O)[C@@H]3O)[C@@H]2O)[C@@H]1O | –
16 | 24 | Nc1ncnc2c1ncn2[C@@H]1O[C@H](COP(=O)(O)O[C@@H]2[C@H](O)[C@@H](COP(=O)(O)O[C@H]3[C@H](O)[C@@H](COP(=O)(O)O[C@H]4[C@H](O)[C@@H](COP(=O)(O)O)O[C@H]4n4cnc5c(N)ncnc54)O[C@H]3n3cnc4c(N)ncnc43)O[C@H]2n2cnc3c(N)ncnc32)[C@@H](O)[C@H]1OP(=O)(O)O | –
17 | 88 | Nc1ncnc2c1ncn2[C@@H]1O[C@H](COP(=O)(O)O[C@@H]2[C@@H](O)[C@@H](COP(=O)(O)O[C@@H]3[C@H](O)[C@@H](COP(=O)(O)O)O[C@H]3n3cnc4c(N)ncnc43)O[C@H]2n2cnc3c(N)ncnc32)[C@H](O)[C@H]1OP(=O)(O)OC[C@H]1O[C@@H](n2cnc3c(N)ncnc32)[C@H](OP(=O)(O)O)[C@@H]1O | EC50 [2]: 0.393 µM
18 | 40 | Nc1ncnc2c1ncn2[C@@H]1O[C@H](COP(=O)(O)O[C@@H]2[C@H](O)[C@@H](COP(=O)(O)O[C@@H]3[C@H](O)[C@@H](COP(=O)(O)O[C@H]4[C@H](O)[C@@H](COP(=O)(O)O)O[C@H]4n4cnc5c(N)ncnc54)O[C@H]3n3cnc4c(N)ncnc43)O[C@H]2n2cnc3c(N)ncnc32)[C@@H](O)[C@H]1OP(=O)(O)O | –
19 | 51 | Nc1ncnc2c1ncn2[C@@H]1O[C@H](COP(=O)(O)O)[C@H](O)[C@H]1OP(=O)(O)OC[C@H]1O[C@@H](n2cnc3c(N)ncnc32)[C@H](OP(=O)(O)OC[C@H]2O[C@@H](n3cnc4c(N)ncnc43)[C@H](OP(=O)(O)OC[C@H]3O[C@@H](n4cnc5c(N)ncnc54)[C@H](OP(=O)(O)O)[C@@H]3O)[C@@H]2O)[C@H]1O | –
20 | 37 | Nc1ncnc2c1ncn2[C@@H]1O[C@H](COP(=O)(O)O[C@@H]2[C@H](O)[C@@H](COP(=O)(O)O[C@H]3[C@H](O)[C@@H](COP(=O)(O)O[C@@H]4[C@H](O)[C@@H](COP(=O)(O)O)O[C@H]4n4cnc5c(N)ncnc54)O[C@H]3n3cnc4c(N)ncnc43)O[C@H]2n2cnc3c(N)ncnc32)[C@@H](O)[C@H]1OP(=O)(O)O | –
